Compound activity from PubChem.
Rows were chosen to be rich in hits. Some 2.5% of all compounds tested hit in one or more screens of this group.
MC4R ag barr – human MC4R agonism via beta-arrestin; P32245; U2OS MC4R beta-arrestin complementation, luminescence; percent of melanotan II response, DMSO zero; activation, % at 8.9 µM; actives 0.98% (n = 360,000); AID 540308;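 active = activation above a per-plate cutoff, the mean activation of sample wells on that plate plus 3 SD, cut at about 8% in these data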
Target sequence (P32245 whole entry, looked up): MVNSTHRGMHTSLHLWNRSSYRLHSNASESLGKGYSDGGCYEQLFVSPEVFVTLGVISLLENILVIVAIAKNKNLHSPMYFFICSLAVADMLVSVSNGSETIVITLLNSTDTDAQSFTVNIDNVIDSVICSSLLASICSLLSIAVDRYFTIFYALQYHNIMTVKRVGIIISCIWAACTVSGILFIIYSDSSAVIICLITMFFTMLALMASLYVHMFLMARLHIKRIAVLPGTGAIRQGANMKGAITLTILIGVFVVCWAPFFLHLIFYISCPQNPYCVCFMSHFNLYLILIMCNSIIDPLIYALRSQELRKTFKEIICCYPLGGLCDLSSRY
NTR1 agonist – activates human neurotensin receptor 1; activation, % at 20 µM; NTR1-U2OS beta-arrestin-GFP spot imaging, agonist mode; actives 0.17% (n = 330,000); P30989;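 active = activation at or above 40% of the spot to cytoplasm intensity ratio, with at least 20 cells analyzed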;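 note: 0% = DMSO without peptide and 100% = 100 nM NTR1 peptide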
NR1D1 modulator – Rev-erb alpha (human) modulation; AID 1259318; P20393; Rev-erbα–FITC-DNA binding, fluorescence polarization, 90 min; actives 0.79% (n = 370,000); activity, % at 10 µM;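 active = activity above about 14%, limit read from the data; passing the limit was not always enough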;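 note: 0% = DMSO wells with 35 nM protein and 100% = DMSO wells with 750 nM protein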
PG9 binder – small molecules binding HIV-1 gp120 antibody PG9; actives 0.43% (n = 360,000); TR-FRET gp120-PG9 antibody binding; inhibition, % at 6.7 µM; AID 624416; in the data active = inhibition above about 8.5%
MC4R antag cAMP – antagonists of human melanocortin 4 receptor (MC4R); P32245; MC4R-expressing cells, MTII-stimulated cAMP, LANCE TR-FRET; inhibition, % at 6.5 µM; actives 0.48% (n = 360,000); AID 540295;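 active = inhibition above its plate's cutoff, the mean of tested wells on that plate plus 3 SD, cut at about 29% in these data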;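 note: 0% = Melanotan II alone and 100% = Melanotan II plus saturating MCL0020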
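Material: human MC4R-expressing U2OS cells. Probe or stimulus: Melanotan II challenge. Dosing: 6.5 µM single dose. Times: 30-min compound, 1-h challenge, 1-h detection, room temperature. Technique: TR-FRET with Eu-cAMP and labeled anti-cAMP, 671 nm. Replication: singlicate.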
Rev-erbA confirm – confirmation of modulators of human Rev-erb alpha DNA binding | actives 61% (n = 3,000) | activation, % at 25 µM | shares compounds with NR1D1 modulator | Rev-erb alpha FITC-DNA binding, fluorescence polarization, 90 min;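 active = activation at or above a set limit, or at least 3 SD above the negative control mean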;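 note: 0% = 35 nM protein with DMSO and 100% = 750 nM protein high control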
RORg DNA counter – RORgamma DNA-binding activity, dose-response counter-screen; shares compounds with NR1D1 modulator; actives 8% (n = 910); IC50, µM; purified RORgamma protein-FITC-DNA binding, fluorescence polarization;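 active = Compounds whose fitted half-maximal concentration for disrupting protein-DNA binding is below 10 micromolar; the record names Rev-erb in its text, so the target is in doubt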
Starred values were filed as active, the others as inactive; i = inactive; · = no result shown.

SMILES	MC4R ag barr	NTR1 agonist	NR1D1 modulator	PG9 binder	MC4R antag cAMP	Rev-erbA confirm	RORg DNA counter
CCOc1ncccc1C(=O)Nc1cc(S(=O)(=O)N2CCCCC2)ccc1Cl	-1	7	23*	1	-3	11*	·
CC1(C)C=C2C(=NN(c3ccccc3)C(N)=C2C#N)CO1	0	2	19*	-1	15	11	·
O=C(COc1ccc2c(-c3ccccc3)cc(=O)oc2c1)Nc1ccc(CCO)cc1	-2	1	53*	6	-4	25*	·
CCN(CC(=O)Nc1ccccc1C(F)(F)F)C(=O)CCc1nc2sc3c(c2c(=O)[nH]1)CCCC3	-2	1	20*	5	0	0	·
Cn1nc(-c2ccccc2)cc1NC(=O)c1ccccc1	0	-1	41*	1	1	2	·
CCc1ccccc1NC(=O)CSc1nc2c(c(-c3ccco3)c1C#N)CCCC2	1	-2	29*	7	12	20*	·
C=CCN1C(=O)[C@@H](CC(=O)NCc2cccc3ccccc23)[C@]2(C(=O)OC)CCCCC=C12	·	·	-1	·	·	·	·
COc1cc2cc(C(=O)N3CCc4ccccc4C3)[nH]c2cc1OC	6	2	28*	1	17	11	·
C=CCN1C(=O)[C@]2(OCCC=C[C@H]2C)c2cc(OC)ccc21	·	·	0	0	·	·	·
COc1ccc2nc(NN=Cc3cccc(C)n3)cc(C)c2c1	·	·	-8	-6	·	·	·
OCc1ccccc1OCc1ccccc1	·	·	3	1	·	·	·
O=C(C1=C(O)C(=O)N(Cc2ccco2)C1c1cccc(O)c1)c1ccco1 (stereo not drawn)	1	-1	-9	-1	16	·	·
C[C@H]1C2CC(OC(=O)Nc3ccc(F)cc3)C(C2)[C@H]2CCCCN21 (stereo partly drawn)	·	·	4	·	·	·	·
O=C(Cc1sc(-c2ccccc2)nc1-c1ccccc1)Nc1ccc(Cl)cc1	7	1	25*	0	7	33*	>40
Cc1onc(-c2ccccc2)c1C(=O)Nc1cc(C(F)(F)F)ccc1N1CCOCC1	-3	-1	22*	2	-20	33*	·
C=C1C[C@@]23CCC4[C@@](C)(CCC[C@@]4(C)C(=O)O)C2CC[C@]1(O)C3 (stereo partly drawn)	0	0	13*	0	-1	4	·
Cc1cc(CN2CCOCC2)c(O)c(C2(C)CCCCC2)c1	-1	9	18*	-3	2	24*	·
COC(=O)c1c(NC(=O)COC(=O)CCNS(=O)(=O)c2ccc(NC(C)=O)cc2)sc(C)c1C	-4	1	3	1	11	·	·
Cc1cc(C)n2nc(-c3ccc(Br)cc3)cc2n1	0	0	27*	-2	1	3	·
COc1cccc(CN(C)C(=O)[C@@H](Cc2ccccc2)NC(=O)[C@H]2O[C@@H](n3ccc(=O)[nH]c3=O)[C@H](O)[C@@H]2O)c1	·	·	-2	-1	·	·	·
O=C(Cc1ccccc1Cl)NCCN1C(=O)C2C3C=CC(C3)C2C1=O (stereo not drawn)	·	·	-8	·	·	·	·
Cc1cc2c(c(=O)o1)[C@@]1(C(=O)N(C)c3ccccc31)C1=C(CC(C)(C)CC1=O)O2	·	·	-4	0	·	·	·
Cc1cccc(C)c1NC(=O)CSc1ncnc2[nH]ncc12	-1	2	23*	1	4	18*	·
COC(=O)c1ccc(S(=O)(=O)NCCSc2nnc3c4ccccc4n(C)c3n2)cc1	-2	1	29*	·	7	18*	·
Brc1ccc(N2O[C@H]3C=C[C@@H]2C3)nc1	·	·	-1	0	·	·	·
O=C(OC12CCCN(C1)/C(=C/c1cccnc1)C2)c1cccc(F)c1 (stereo not drawn)	·	·	1	·	·	·	·
C[C@@H]1CN(c2ccc(N3CCN(C(=O)OC(C)(C)C)C[C@H]3C)cc2C#N)CCN1Cc1ccccc1	·	·	10	1	·	·	·
COc1ccc2c(c(-c3ccccc3)cn2C)c1-c1ccccc1	·	·	-5	·	·	·	·
